This series concerns MS2 coat protein. Description: apparent Kd, MS2 coat protein; higher = weaker binding; RNA-MaP array; FMN 200 µM where present. The procedure, abridged:
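Stalled E. coli RNA polymerase transcribed the designs on Illumina sequencing-chip clusters. SNAP-549-labelled MS2 coat protein was titrated from 0.7 or 1.5 nM, doubling to 3 µM, without and then with constant ligand, in 100 mM Tris-HCl pH 7.5, 80 mM KCl, 4 mM MgCl2, BSA, DTT, yeast tRNA and Tween-20. Per-cluster binding curves were fitted to green signal normalised to red-channel RNA signal and control-cluster median Fmax. The apparent Kd is the median of the filtered fits.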

Where [1] appears, read: designed as: OFF switch for flavin mononucleotide, no ligand.
[2] abbreviates: ligand present: flavin mononucleotide, designed as: OFF switch for flavin mononucleotide.
Setting [3] is: designed as: ON switch for flavin mononucleotide, no ligand.
[4] abbreviates: ligand present: flavin mononucleotide, designed as: ON switch for flavin mononucleotide.

Broadly, the apparent Kd is a dissociation constant that holds for the conditions of the assay. As for “AUCACGUAAGGAUAUUCCUACGCAGACAUGAGGAUCACCCAUGUGUUAGUGAAGAAUCGAGGAGAAGGUACAAUGG”, the “apparent Kd” value under setting [1] was 29.5 nM and the “apparent Kd” value under setting [2] was determined as 26.8 nM.

In the case of “CGGUGACGUGUAGGAUAUGGCGAUGGGUUUUGGCCAGAAGGACAUGAGGAUCACCCAUGUGGUAGAGGGCUGGCGGCCGCCCGU”, the “apparent Kd” value reads like this: under setting [1], 26.5 nM; under setting [2], 60 nM.

Turning to “GUGGUCAGACAUGAGGAUCACCCAUGUGGAAUAAAUAAGGAUUAGGAUAUGGAAUAUAGGAUAUACCAGAAGGAAUGGUUGGUG”, the “apparent Kd” value is, setting by setting: under setting [3], 97.8 nM; under setting [4], 103 nM.

For the sequence “UAUAUGUCAGGAUAUCGAUUGGAAUGGAAUUCAGUUCUGGUUGAGAAGGGACAUGAGGAUCACCCAUGUUUUUC”, the “apparent Kd” value was determined as 37.3 nM under setting [1] and 171 nM under setting [2].

As for “GGUGCGUAUGUGAGGAUAUGCUGGUCCUUGGUUCAGCAGAAGGCACAUGAGGAUCACCCAUGUGGUGUCGUACC”, the “apparent Kd” value reads like this: under setting [1], 289 nM; under setting [2], 26.4 nM.

Regarding “CAUUAAUUCAUUAUAGUUAUUAUACAGGAUAUGUUACAUGAGGAUCACCCAUGUAUUCAUGGUAAACAGAAGGGUAAUACUCGU”, the “apparent Kd” value is 49.3 nM under setting [1] and 45.9 nM under setting [2].

Regarding “AGACGGAUCCGCGGUCGAUGCUAACUAGAAGGGCAGGUCACAUGAGGAUCACCCAUGUAGUAUAUGUAGGAUAUAGGAAGCGUU”, the “apparent Kd” value under setting [3] is 75 nM and the “apparent Kd” value under setting [4] came to 15.8 nM.

In the case of “GCCGAUUAAGUGAGGAUAUACCUAUGGAUACAUAGGUAGAAGGUACAUGAGGAUCACCCAUGUUCCUUAACGGC”, the “apparent Kd” value is, setting by setting: under setting [1], 11.4 nM; under setting [2], 13.2 nM.

Turning to “AUGCCCUGAGGAUAUCUCAUCCCGCACAUGAGGAUCACCCAUGUUCUUCUCCGGGUUCCGAGAGAAGGCAGGCCUA”, the “apparent Kd” value by setting is: under setting [1], 157 nM; under setting [2], 81.9 nM.

With “UAGCUCUCGGCAGGAUAUCCUGCAUAAUGUCGAGUCCGCGCCCGGACAUGAGGAUCACCCAUGUAGGAGAAGGGCCCACGGGCU”, the “apparent Kd” value was 24.2 nM under setting [1] and 45.5 nM under setting [2].

As for “GUUAAACAUGAGGAUCACCCAUGUCAAUGUAGUCGAGGAUAUGGGCAGCUAUGAGGCGUACUAGAAGGCGAAGAGU”, the “apparent Kd” value under setting [3] was found to be 361 nM and the “apparent Kd” value under setting [4] worked out at 178 nM.

For “AAUCCACAUGAGGAUCACCCAUGUGAGGAUAUGUCCAUAUUCGGCAAAUCGGAUAUGGACAGAAGGCACAUAAA”, the “apparent Kd” value came out at 32.9 nM under setting [1] and 87.1 nM under setting [2].

As for “CAAGCCAUUCGCAACUGCCGGCCGCAGGAUAUGGGUCGUUUAUACAUGAGGAUCACCCAUGUCGCCUAGAAGGGCGGCUGGGUC”, the “apparent Kd” value is, setting by setting: under setting [3], 260 nM; under setting [4], 38.9 nM.

Regarding “GUGCACACUCGAGGAUAUCGGAGUUUUCUUCUUUGAGAAGGCGAUUCGUGCCGUGUUAUUUUGGACAUGAGGAUCACCCAUGUG”, the “apparent Kd” value under setting [3] came to 66 nM and the “apparent Kd” value under setting [4] is 36.8 nM.

As to “ACAUGUCGUGAGAAGGACGGCGUGCAUAGCGCCGUAGGAUAUCAAGACAUGAGGAUCACCCAUGUACGCGUGUCCCGCCGUGCU”, the “apparent Kd” value is, setting by setting: under setting [1], 38.7 nM; under setting [2], 303 nM.

“AACCGACAUGAGGAUCACCCAUGUCAGGAUAUGGACUGACACCGAAAGAGUGGAGGAACCAGAAGGGACUGGGC”: the “apparent Kd” value is 32.4 nM under setting [1] and 69.5 nM under setting [2].

Consider “CUACCUUAUGAGAAGGCGAUCAUGAAACAUGAUCGAGGAUAUCAUGUAAACAUGAGGAUCACCCAUGUAUGGGUAUUAUGGUAU”, for which the “apparent Kd” value is, setting by setting: under setting [3], 91.5 nM; under setting [4], 25.4 nM.

Regarding “UUGUUGUGAGGAUAUCCAAUAUAUGACAUGAGGAUCACCCAUGUUUCCACUCGUACCUCCGGAGAAGGCACUUAUU”, the “apparent Kd” value runs as follows: under setting [1], 31.7 nM; under setting [2], 28.7 nM.

On to “GGAACGAUCAUCAUUGAACAUGAGGAUCACCCAUGUACGAUGUAGGAUAUAUACCCGGUCAAGGUAUAGAAGGACAGGGUACAG”, for which the “apparent Kd” value is, setting by setting: under setting [1], 18.6 nM; under setting [2], 55.4 nM.

Turning to “AUAUACAUUCGAGGAUAUCGUUAAAAUGUUAUGCGAGAAGGCGAGUCAUGAUUUAUUAUUUAGGACAUGAGGAUCACCCAUGUA”, the “apparent Kd” value was 40.2 nM under setting [3] and 33.1 nM under setting [4].

For “GUCAGCUCGUGAGGAUAUACAACACUGCUUCGGCAGUGUAUUAAGAUCACAUGAGGAUCACCCAUGUAGAAGGCACGAGCCGAU”, the “apparent Kd” value reads like this: under setting [1], 14.3 nM; under setting [2], 271 nM.

As for “CUUUUGUGAGGAUAUCAGGUGUGCUAGCGUACUGGUACAUCUGAGAAGGCACAUGAGGAUCACCCAUGUUCCUC”, the “apparent Kd” value came out at 42.2 nM under setting [1] and 238 nM under setting [2].

Turning to “AUAUCUUAUGAGAAGGCGAUCAUGAAACAUGAUCGAGGAUAUCAUGUAAACAUGAGGAUCACCCAUGUAUGGGUAUUAUGGUAU”, the “apparent Kd” value reads like this: under setting [3], 89.4 nM; under setting [4], 57 nM.

Turning to “AUAAUCACAUGAGGAUCACCCAUGUACCGAGCUAAAGCUACAUAGGAUAUGACAAGUAUAGCUUGUCAGAAGGGUGAGUCUCGC”, the “apparent Kd” value was found to be 46.3 nM under setting [3] and 67.1 nM under setting [4].

Take “UGUGCGUAUGUGAGGAUAUGCUGGUCCUUGGAUCAGCAGAAGGCACAUGAGGAUCACCCAUGUGGUGUCGUACU”: the “apparent Kd” value runs as follows: under setting [1], 296 nM; under setting [2], 25.7 nM.

As to “CGUUCACAUGAGGAUCACCCAUGUCAGAUUUGGUCAGGAUAUGGUCGGCAUCCGCUAUUGCCAGAAGGGACUGUUG”, the “apparent Kd” value under setting [3] stood at 55.3 nM and the “apparent Kd” value under setting [4] came to 36.3 nM.

In the case of “AGAUGUACAGCGAUAUGAUCGAGAGAUCAUGUCGCUGAAUUUAGAAGGACAUGAGGAUCACCCAUGUAGGAUAUGGGUGUAAUA”, the “apparent Kd” value under setting [3] is 80.8 nM and the “apparent Kd” value under setting [4] was determined as 72.8 nM.

For the sequence “UGUCGGAGCAGAGGAUAUUACAUGAGGAUCACCCAUGUAUGAACCAAUAGCUGGAAACAGCGAUGUAAGAAGGCUGCUCCGACA”, the “apparent Kd” value turned out to be 10.2 nM under setting [1] and 124 nM under setting [2].

Take “GGAUCGAAUGUGAGGAUAUACCACUGGAUACAGUGGUAGAAGGCACAUGAGGAUCACCCAUGUCCUUACGAUCC”: the “apparent Kd” value is 96.5 nM under setting [1] and 319 nM under setting [2].

For the sequence “CUGAUGUUAGGAUAUCAGGCGCCCGCCACUGGCAAGGCGCAUGAGAAGGGACAUGAGGAUCACCCAUGUAGUAA”, the “apparent Kd” value runs as follows: under setting [1], 26.3 nM; under setting [2], 55.7 nM.

“UUUUAACAUGAGGAUCACCCAUGUGAGGAUAUCGAAAUUUAUAUUAAUAUUAAUUAUUCGAGAAGGCACAUUUU”: the “apparent Kd” value by setting is: under setting [1], 119 nM; under setting [2], 126 nM.

For the sequence “CUCAUGUUAGGAUAUGCGCCCAGCCUAGUGGCCGGGCUCUAGCAGAAGGAACAUGAGGAUCACCCAUGUUUGCA”, the “apparent Kd” value is 62.5 nM under setting [1] and 18.6 nM under setting [2].

As to “AAUAACAGAGGAUAUACUGUUUUAUGUGUUUGUUGUUUUAAACAUGAGGAUCACCCAUGUAGAAGGCUGAGUAA”, the “apparent Kd” value runs as follows: under setting [1], 23.2 nM; under setting [2], 23.7 nM.

For the sequence “AAGUAGAUCCGAGGAUAUACAAUCUGGAAUCGGUACAUGAGGAUCACCCAUGUAGAAGGCGGAUCUACAGGUACUAAAGUACCA”, the “apparent Kd” value turned out to be 7.88 nM under setting [1] and 38.8 nM under setting [2].

For “GUAUAUCACUCAGGAUAUCUGUAAUUUAUUGAAACAUGAGGAUCACCCAUGUUCAUAAAUUUAUAGGAGAAGGGAGAGAUAUAC”, the “apparent Kd” value came to 4.39 nM under setting [3] and 4.58 nM under setting [4].

As for “AAUAUGAGCUGGUAUAAACCCGAAACAUGAGGAUCACCCAUGUAGGAUAUCAGCACGAUAAGUGCUGAGAAGGACAUCCAGCUC”, the “apparent Kd” value runs as follows: under setting [1], 14.5 nM; under setting [2], 14.5 nM.

With “GACAUGAGGAUCACCCAUGUCCAACCAGAAGGCCAGGAAUCGGACCCGAGUAUCGGGUUCGAGAUGGAGGAUAUGGGCGCCGAA”, the “apparent Kd” value under setting [3] turned out to be 75.1 nM and the “apparent Kd” value under setting [4] stood at 33.7 nM.

For the sequence “ACGAAGACACAAAUGUUCCACGGUGCAGAAGGGUCCCUCACAUGAGGAUCACCCAUGUAACUCGGACAGGAUAUGCUCUUGGGA”, the “apparent Kd” value was determined as 47.4 nM under setting [3] and 5.86 nM under setting [4].

On to “UCAUUUAAUACAGGAUAUGUUAGUAUACAGUAGAUUGGUUAUAACAUAAUAACAGAAGGGUAGAACAUGAGGAUCACCCAUGUA”, for which the “apparent Kd” value under setting [3] was 86 nM and the “apparent Kd” value under setting [4] amounted to 64.6 nM.

On to “UUUUAACAUGAGGAUCACCCAUGUGAGGAUAUCGAAAUUUAUAUUUAUAUUAAUUUUUCGAGAAGGCACAUUUU”, for which the “apparent Kd” value under setting [1] is 169 nM and the “apparent Kd” value under setting [2] came to 157 nM.

Consider “AUGCUAUAUGUAGGAUAUUCAAAGAAAGAGAAUGAAGAAGGACAUGAGGAUCACCCAUGUAAAAUGUAGAUAGAUAUCAUACAU”, for which the “apparent Kd” value under setting [1] is 18 nM and the “apparent Kd” value under setting [2] is 14 nM.

For the sequence “GUUUCGGGAGGAUAUGCGUGGAUUAUUCUCGUAUGUUGUUUACAUGAGGAUCACCCAUGUAGAAGGUCUGGAGC”, the “apparent Kd” value by setting is: under setting [1], 193 nM; under setting [2], 300 nM.

Take “UAGUGAUUGCAAGGAUAUGCUAGUUUUUAUUUGUGUUUGAUAACAAACAUGAGGAUCACCCAUGUGCAGAAGGUGCUAGAUAUG”: the “apparent Kd” value under setting [3] stood at 566 nM and the “apparent Kd” value under setting [4] is 510 nM.

Consider “AGCUACGUUUCGUAGCAGCUAGGUGAGGAUAUCCACUCUACAUGAGGAUCACCCAUGUUAACAUGGGAGAAGGCGCCUAGAAAG”, for which the “apparent Kd” value reads like this: under setting [3], 104 nM; under setting [4], 11.8 nM.

Consider “UUCUUGCAAGGAUAUGAUUUAAGUAACAUGAGGAUCACCCAUGUUUUUCCGUUGUUAUGUUCAGAAGGUGCGUGAU”, for which the “apparent Kd” value reads like this: under setting [1], 55.8 nM; under setting [2], 63.3 nM.

As for “UUAUCUCAUGAGAAGGACAUGAGGAUCACCCAUGUAGGAUAUCAUGGGUCAGAGGAAUUGAAUCUUCGGAUUCAAUUACUCUUC”, the “apparent Kd” value is 72 nM under setting [3] and 12.2 nM under setting [4].

Take “GGUCCUUCUGUUAGGAUAUGCUUUGGGCUUCCGCAGUAGAAGGAACAUGAGGAUCACCCAUGUCCGAUGCCGUA”: the “apparent Kd” value is, setting by setting: under setting [1], 65.3 nM; under setting [2], 84.4 nM.

With “GUCAGCUCGUGAGGAUAUACAUCACUGCUUCGGCAGUGUAUUAACAUCACAUGAGGAUCACCCAUGUAGAAGGCACGAGCUGAU”, the “apparent Kd” value by setting is: under setting [1], 16 nM; under setting [2], 22.7 nM.

These data come from the EternaBench riboswitch data.
